Source: ChEMBL document CHEMBL1123777 (J Med Chem, 1987)

Tests used:
Oryctolagus cuniculus = species: Oryctolagus cuniculus; experiment: Ability to relax the electrically stimulated rabbit ear artery was determined; type: functional
Outline: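 Isolated, perfused rabbit ear artery under electrical stimulation; inhibition of the neurogenic response taken as the D-2 agonist read-out. Concentration–response curves were also run in the presence of (S)-sulpiride at several nM concentrations. Points are mean ± SEM of at least four experiments.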

D(1A) dopamine receptor [1] = target: T1, D(1A) dopamine receptor (Rattus norvegicus, UniProt P18901); experiment: Dopamine receptor D1 agonist efficacy was measured with stimulation of dopamine-sensitive rat adenylate cyclase in caudate membranes; NS means not significant.; type: functional, cell membranes, Membrane
T1 sequence (P18901 whole entry): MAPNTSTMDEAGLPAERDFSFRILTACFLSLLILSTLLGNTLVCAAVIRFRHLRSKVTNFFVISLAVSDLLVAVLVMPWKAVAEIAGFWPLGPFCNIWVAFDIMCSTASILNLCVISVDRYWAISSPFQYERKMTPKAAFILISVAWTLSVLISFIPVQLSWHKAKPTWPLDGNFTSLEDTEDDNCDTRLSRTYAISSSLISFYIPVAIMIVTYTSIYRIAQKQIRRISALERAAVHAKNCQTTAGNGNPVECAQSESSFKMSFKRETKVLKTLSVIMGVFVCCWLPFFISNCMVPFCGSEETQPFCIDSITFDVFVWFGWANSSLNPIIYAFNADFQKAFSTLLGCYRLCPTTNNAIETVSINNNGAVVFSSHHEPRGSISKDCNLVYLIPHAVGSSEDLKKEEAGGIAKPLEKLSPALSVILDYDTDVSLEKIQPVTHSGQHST

D(2) dopamine receptor = D(2) dopamine receptor (Bos taurus, UniProt P20288); experiment: Displacement of [3H]spiroperidol from homogenized bovine pituitary Dopamine receptor D2
D(2) dopamine receptor, sequence (P20288 whole entry): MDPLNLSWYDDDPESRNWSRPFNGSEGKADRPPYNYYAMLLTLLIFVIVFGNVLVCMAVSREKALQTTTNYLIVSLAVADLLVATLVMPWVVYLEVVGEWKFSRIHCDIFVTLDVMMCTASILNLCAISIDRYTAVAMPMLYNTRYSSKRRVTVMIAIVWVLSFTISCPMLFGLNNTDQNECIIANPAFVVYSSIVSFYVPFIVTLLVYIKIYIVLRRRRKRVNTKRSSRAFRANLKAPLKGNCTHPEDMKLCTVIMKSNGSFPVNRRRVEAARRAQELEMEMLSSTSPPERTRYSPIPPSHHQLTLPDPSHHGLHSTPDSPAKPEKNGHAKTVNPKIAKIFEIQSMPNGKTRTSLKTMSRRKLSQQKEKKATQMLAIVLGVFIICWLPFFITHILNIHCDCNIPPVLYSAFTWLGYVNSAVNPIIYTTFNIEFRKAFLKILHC

D(1A) dopamine receptor [2] = target: T1, D(1A) dopamine receptor; experiment: Dopamine D1 agonist efficacy was measured with stimulation of dopamine-sensitive rat adenylate cyclase in caudate membranes; type: functional, cell membranes, Membrane
[3] = target: D(1A) dopamine receptor (Rattus norvegicus) (UniProt P18901); settings: Striatum
D(1A) dopamine receptor (Rattus norvegicus), sequence (P18901 whole entry): as the sequence (P18901 whole entry) above

[4] = target: D(1A) dopamine receptor (Rattus norvegicus) (UniProt P18901); settings: Striatum; remark: listed apart in the source
D(1A) dopamine receptor [5] = target: T1, D(1A) dopamine receptor; experiment: Dopamine receptor D1 agonist efficacy was measured with stimulation of dopamine-sensitive rat adenylate cyclase in caudate membranes. Partial agonist, maximum effect 60% of dopamine maximum effect.; type: functional, cell membranes, Membrane
D(1A) dopamine receptor [6] = target: T1, D(1A) dopamine receptor; experiment: Dopamine receptor D1 agonist efficacy was measured with stimulation of dopamine-sensitive rat adenylate cyclase in caudate membranes; type: functional, cell membranes, Membrane
D(1A) dopamine receptor [7] = target: T1, D(1A) dopamine receptor; experiment: Dopamine receptor D1 agonist efficacy was measured with stimulation of dopamine-sensitive rat adenylate cyclase in caudate membranes. Partial agonist, maximum effect 59% of dopamine maximum effect; type: functional, cell membranes, Membrane

Compound	EC50 (Oryctolagus cuniculus) [nM]	IC50 (D(2) dopamine receptor) [nM]	other results
NCCc1cccc2nc(O)sc12	1000	> 10000	EC50 (D(1A) dopamine receptor [1]): Not Active
CCCN(CCC)CCc1cccc2nc(O)sc12	28	1000	
NCCc1ccc(O)c(O)c1 [DOPAMINE]	76		
CCCN(CCC)CCc1ccc(O)c2c1CC(=O)N2 [SKF-89124A]	1.8	530	EC50 (D(1A) dopamine receptor [2]): 20000 nM
CCCN(CCC)CCc1ccc(O)c2nc(O)oc12	8	1200	
CCCN(CCC)CCc1cccc2c1CC(=O)N2 [ROPINIROLE]		6810	
CCCN(CCC)CCc1ccc(O)c2[nH]c(O)nc12	9	1000	
Oc1ccc(C2CNCCc3c2cc(O)c(O)c3Cl)cc1 (configuration not stated) [FENOLDOPAM]	1200		K bind [3]: 3 nM
CCCN(CCC)CCc1ccc(O)c2c1C(=O)C(=O)N2	7	560	EC50 (D(1A) dopamine receptor [1]): Not Active
CNCCc1ccc(O)c2nc(O)sc12	6		
NCCc1ccc(O)c2nc(O)sc12	30	2000	K bind [4]: 9 nM; EC50 (D(1A) dopamine receptor [5]): 295 nM
CCCN(CCC)CCc1ccc(O)c2nc(O)sc12	0.028	49	
CCCN(CCC)CCc1ccc(O)c(O)c1	80		EC50 (D(1A) dopamine receptor [6]): 12500 nM
NCCc1ccc(O)c2c1CC(=O)N2		4850	EC50 (D(1A) dopamine receptor [7]): 4650 nM; K bind [3]: 700 nM
CCCN(CCC)CCc1c(Cl)cc(O)c2nc(O)sc12	50		
